Active and inactive are the calls of the source. The calls are words filed in the database; no cut-off is given here.
How the values were obtained:
NCI-H522 [1] = assay: Cytotoxicity against human NCI-H522 cells assessed as reduction in cell survival at […] incubated for 3 days by methylene blue staining based analysis; assay type: functional; settings: dose 2.5 µM, time 3.0 day
Histone deacetylase 1 = Histone deacetylase 1 (Homo sapiens, UniProt Q13547); assay: Inhibition of full length his6/FLAG-tagged human recombinant HDAC1(1 to 482 residues) expressed in Sf9 insect cells
Histone deacetylase 2 = Histone deacetylase 2 (Homo sapiens, UniProt Q92769)
[2] = biological target: T1, Protein deacetylase HDAC6 (Homo sapiens, UniProt Q9UBN7); assay: Inhibition of full length C-terminal FLAG-tagged human recombinant HDAC6 expressed inSf9 insect cells; parameters: species or system Sf9
T1 sequence (Q9UBN7 whole entry): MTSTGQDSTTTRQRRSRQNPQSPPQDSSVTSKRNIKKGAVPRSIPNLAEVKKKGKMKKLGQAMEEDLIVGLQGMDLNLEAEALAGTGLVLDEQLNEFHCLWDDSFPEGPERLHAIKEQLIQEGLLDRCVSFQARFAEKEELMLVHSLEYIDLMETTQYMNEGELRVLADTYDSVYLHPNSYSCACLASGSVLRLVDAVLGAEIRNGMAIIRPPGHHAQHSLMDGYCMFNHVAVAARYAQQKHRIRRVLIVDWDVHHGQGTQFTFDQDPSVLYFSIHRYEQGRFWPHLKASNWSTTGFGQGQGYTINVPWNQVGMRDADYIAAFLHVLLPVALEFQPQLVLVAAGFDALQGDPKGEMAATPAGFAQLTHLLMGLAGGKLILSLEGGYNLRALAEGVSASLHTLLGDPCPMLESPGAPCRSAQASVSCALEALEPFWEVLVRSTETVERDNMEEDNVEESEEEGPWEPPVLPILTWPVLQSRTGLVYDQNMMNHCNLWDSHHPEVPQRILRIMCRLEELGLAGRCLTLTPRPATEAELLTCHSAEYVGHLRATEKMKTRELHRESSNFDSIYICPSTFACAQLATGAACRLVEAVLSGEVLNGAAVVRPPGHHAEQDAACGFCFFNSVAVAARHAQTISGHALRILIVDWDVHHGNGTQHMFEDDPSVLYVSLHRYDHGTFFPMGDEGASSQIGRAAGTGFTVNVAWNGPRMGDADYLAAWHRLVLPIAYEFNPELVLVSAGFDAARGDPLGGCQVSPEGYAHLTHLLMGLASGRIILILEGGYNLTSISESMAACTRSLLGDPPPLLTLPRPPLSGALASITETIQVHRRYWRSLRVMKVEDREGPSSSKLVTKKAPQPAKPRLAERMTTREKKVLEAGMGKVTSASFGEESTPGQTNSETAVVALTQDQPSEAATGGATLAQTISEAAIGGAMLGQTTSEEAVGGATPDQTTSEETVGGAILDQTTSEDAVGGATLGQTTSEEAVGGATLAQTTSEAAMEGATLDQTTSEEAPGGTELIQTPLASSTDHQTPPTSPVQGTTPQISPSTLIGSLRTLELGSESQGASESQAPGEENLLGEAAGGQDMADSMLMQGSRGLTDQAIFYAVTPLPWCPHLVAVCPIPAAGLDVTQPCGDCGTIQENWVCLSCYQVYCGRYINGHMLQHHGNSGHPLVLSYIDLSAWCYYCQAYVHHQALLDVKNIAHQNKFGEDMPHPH

Histone deacetylase 3 = Histone deacetylase 3 (Homo sapiens, UniProt O15379); assay: Inhibition of full length C-terminal his6/FLAG-tagged human recombinant HDAC3 ([…]) expressed in Sf9 insect cells
Histone deacetylase 8 = biological target: T2, Histone deacetylase 8 (Homo sapiens, UniProt Q9BY41); assay: Inhibition of full length C-terminal his-tagged human recombinant HDAC8 expressed in Sf9 insect cells
T2 sequence (Q9BY41 whole entry): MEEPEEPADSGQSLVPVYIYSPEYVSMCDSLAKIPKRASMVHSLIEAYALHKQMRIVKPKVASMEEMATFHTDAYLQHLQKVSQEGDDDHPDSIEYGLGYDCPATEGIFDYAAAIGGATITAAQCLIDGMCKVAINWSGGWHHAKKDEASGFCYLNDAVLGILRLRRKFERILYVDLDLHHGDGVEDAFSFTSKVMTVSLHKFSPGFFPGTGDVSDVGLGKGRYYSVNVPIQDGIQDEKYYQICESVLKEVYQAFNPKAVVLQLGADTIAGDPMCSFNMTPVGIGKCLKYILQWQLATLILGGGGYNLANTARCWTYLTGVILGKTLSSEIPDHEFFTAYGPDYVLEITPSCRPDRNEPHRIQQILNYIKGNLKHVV

Histone deacetylase 4 = Histone deacetylase 4 (Homo sapiens, UniProt P56524); assay: Inhibition of […] N-terminal GST/C-terminal his-tagged human recombinant HDAC4 (627 to 1084 residues) expressed in Sf9 insect cells
NCI-H522 [3] = assay: Cytotoxicity against human NCI-H522 cells assessed as reduction in cell viability incubated for 30 mins by methylene blue staining based analysis; settings: NCI-H522, 0.5 h
HCT-116 = assay: Cytotoxicity against human HCT-116 cells assessed as reduction in cell viability incubated for 30 mins by methylene blue staining based analysis; settings: HCT-116, 0.5 h
NCI-H522 [4] = assay: Cytotoxicity against human NCI-H522 cells assessed as reduction in cell survival at 1 to 5 uM incubated for 3 days in presence of ferroptosis inhibitor, liproxstatin-1 by methylene blue staining based analysis; assay type: functional; settings: dose 1-5 µM, time 3.0 day
NCI-H522 [5] = assay: Cytotoxicity against human NCI-H522 cells assessed as reduction in cell survival at 1 to 5 uM incubated for 3 days in presence of 2-Bromo-N-(7-(hydroxyamino)-7-oxoheptyl)thiazole-4-carboxamide by methylene blue staining based analysis; assay type: functional; settings: dose 1-5 µM, time 3.0 day
Procedure, shortened: (§1)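 Cells (5000/well, n = 3, DMEM with 10% serum, 37 °C, 5% CO2) were treated the day after plating and kept for three days. […] Survival was expressed relative to DMSO.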

[6] = Neurotoxicity in human SH-SY5Y cells assessed as decrease in cell viability at 1.665 to 6.665 uM incubated for 3 days; assay type: toxicity, cell-based; settings: 72 h, dose 1.665-6.665 µM, time 3 day
Procedure, shortened: (§2)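 SH-SY5Y cells were grown on poly-D-lysine in DMEM/F12 with 10% FBS and seeded at 15,000/well 36 h before dosing, with DMSO as vehicle. Viability was read by MTT: 2 h at 37 °C, then solubilization for 1 h and absorbance at 570. Data are triplicates from three separate experiments.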

NCI-H522 [7] = assay: Induction of cell cycle arrest in human NCI-H522 cells assessed as accumulation at S phase 5 uM incubated for 24 to 72 hrs by PI staining based flow cytometric analysis; assay type: functional; settings: time lower […], time upper […]
NCI-H522 [8] = assay: Induction of cell cycle arrest in human NCI-H522 cells assessed as accumulation at G1 phase 5 uM incubated for 24 to 72 hrs by PI staining based flow cytometric analysis; assay type: functional; settings: time lower […], time upper […]
NCI-H522 [9] = assay: Induction of cell cycle arrest in human NCI-H522 cells assessed as accumulation at G2/M phase 5 uM incubated for 24 to 72 hrs by PI staining based flow cytometric analysis; assay type: functional; settings: time lower […], time upper […]
NCI-H522 [10] = assay: Cytotoxicity against human NCI-H522 cells assessed as reduction in cell survival at 1 to 5 uM incubated for 3 days in presence of Methyl 7-(2-ethynylthiazole-4-carboxamido)heptanoate by methylene blue staining based analysis; assay type: functional; settings: dose 1-5 µM, time 3.0 day; procedure, shortened: as §1
[11] = Neurotoxicity in human SH-SY5Y cells assessed as decrease in cell viability at 20 to 80 uM incubated for 3 days; assay type: toxicity, cell-based; settings: 72 h, dose 20-80 µM, time 3 day; procedure, shortened: as §2
[12] = Neurotoxicity in human SH-SY5Y cells assessed as decrease in cell viability at 6.665 uM incubated for 3 days; assay type: toxicity, cell-based; settings: 72 h, time 3 day; procedure, shortened: as §2

Histone deacetylase 2, sequence (Q92769 whole entry): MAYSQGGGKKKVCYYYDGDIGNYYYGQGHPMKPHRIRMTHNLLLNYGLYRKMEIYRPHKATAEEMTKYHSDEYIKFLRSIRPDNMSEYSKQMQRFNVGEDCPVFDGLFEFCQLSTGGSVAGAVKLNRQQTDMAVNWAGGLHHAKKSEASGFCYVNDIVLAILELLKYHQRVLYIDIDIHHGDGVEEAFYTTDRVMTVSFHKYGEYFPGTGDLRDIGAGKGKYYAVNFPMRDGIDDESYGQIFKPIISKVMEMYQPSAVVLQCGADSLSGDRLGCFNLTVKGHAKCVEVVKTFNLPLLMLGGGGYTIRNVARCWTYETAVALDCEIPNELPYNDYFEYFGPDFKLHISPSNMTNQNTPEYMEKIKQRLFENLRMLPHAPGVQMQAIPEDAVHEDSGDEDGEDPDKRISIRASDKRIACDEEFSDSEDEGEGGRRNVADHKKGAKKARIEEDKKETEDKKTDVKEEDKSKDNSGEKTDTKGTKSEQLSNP
Histone deacetylase 1, sequence (Q13547 whole entry, the tested form may be a part): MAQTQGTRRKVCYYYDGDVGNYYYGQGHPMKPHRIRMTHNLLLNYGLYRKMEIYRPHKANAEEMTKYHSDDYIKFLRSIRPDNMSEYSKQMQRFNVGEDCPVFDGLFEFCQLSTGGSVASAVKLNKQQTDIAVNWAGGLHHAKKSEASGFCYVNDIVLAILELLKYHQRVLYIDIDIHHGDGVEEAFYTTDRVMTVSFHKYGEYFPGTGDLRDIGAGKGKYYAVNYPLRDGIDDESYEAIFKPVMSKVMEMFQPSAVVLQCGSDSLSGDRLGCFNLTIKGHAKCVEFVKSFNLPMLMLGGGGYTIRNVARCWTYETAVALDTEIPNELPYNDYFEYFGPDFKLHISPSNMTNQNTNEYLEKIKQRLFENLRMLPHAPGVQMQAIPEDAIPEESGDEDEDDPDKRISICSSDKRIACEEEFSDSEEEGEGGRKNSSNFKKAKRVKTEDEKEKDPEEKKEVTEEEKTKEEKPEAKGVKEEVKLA
Histone deacetylase 4, sequence (P56524 whole entry, the tested form may be a part): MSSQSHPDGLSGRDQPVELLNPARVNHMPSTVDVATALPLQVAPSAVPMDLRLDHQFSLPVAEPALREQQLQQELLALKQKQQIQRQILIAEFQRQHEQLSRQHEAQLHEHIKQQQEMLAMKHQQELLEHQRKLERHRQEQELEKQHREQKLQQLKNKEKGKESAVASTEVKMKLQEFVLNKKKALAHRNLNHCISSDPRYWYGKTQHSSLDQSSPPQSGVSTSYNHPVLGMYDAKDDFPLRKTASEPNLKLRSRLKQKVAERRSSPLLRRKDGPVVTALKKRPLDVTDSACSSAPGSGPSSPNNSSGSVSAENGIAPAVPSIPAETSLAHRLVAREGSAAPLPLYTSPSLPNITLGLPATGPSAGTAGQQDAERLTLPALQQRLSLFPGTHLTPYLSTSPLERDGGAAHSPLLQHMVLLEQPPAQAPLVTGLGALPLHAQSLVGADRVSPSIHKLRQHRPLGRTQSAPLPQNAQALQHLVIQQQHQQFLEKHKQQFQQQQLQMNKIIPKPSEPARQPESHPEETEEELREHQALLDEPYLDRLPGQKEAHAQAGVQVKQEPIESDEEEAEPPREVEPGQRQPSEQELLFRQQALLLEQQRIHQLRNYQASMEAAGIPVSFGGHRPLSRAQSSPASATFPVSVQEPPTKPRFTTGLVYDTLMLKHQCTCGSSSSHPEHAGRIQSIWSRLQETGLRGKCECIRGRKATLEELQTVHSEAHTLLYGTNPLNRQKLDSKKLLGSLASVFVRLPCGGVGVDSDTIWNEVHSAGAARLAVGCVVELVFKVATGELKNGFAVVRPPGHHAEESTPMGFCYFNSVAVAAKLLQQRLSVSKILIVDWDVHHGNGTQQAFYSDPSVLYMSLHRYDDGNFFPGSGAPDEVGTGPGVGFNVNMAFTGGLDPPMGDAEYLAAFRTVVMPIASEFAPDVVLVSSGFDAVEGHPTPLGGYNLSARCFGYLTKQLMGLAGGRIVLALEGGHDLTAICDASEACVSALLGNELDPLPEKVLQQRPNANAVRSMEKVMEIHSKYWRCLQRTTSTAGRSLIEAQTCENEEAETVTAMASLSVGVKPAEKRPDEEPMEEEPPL
Histone deacetylase 3, sequence (O15379 whole entry): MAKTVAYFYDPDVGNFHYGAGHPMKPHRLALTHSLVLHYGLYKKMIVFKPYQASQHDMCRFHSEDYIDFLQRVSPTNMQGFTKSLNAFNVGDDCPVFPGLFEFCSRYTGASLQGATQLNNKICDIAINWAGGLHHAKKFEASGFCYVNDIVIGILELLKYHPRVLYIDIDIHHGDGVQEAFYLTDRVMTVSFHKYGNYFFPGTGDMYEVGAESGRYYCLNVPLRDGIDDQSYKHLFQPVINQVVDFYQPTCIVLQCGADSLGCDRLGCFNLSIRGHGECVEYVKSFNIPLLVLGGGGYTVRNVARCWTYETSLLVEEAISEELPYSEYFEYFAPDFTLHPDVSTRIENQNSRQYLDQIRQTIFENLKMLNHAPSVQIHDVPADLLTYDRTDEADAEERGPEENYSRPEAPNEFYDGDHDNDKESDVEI

C#Cc1nc(/C=C/C=C/C(=O)NO)cs1
Activity (NCI-H522 [1]): Active | IC50 (Histone deacetylase 1): 1000 nM | IC50 (Histone deacetylase 2): 1200 nM | IC50 [2]: 160 nM | IC50 (Histone deacetylase 3): 3100 nM | IC50 (Histone deacetylase 8): 670 nM | IC50 (Histone deacetylase 4): 2100 nM

C#Cc1nc(C=CCCCCCC(=O)NO)cs1
IC50 (NCI-H522 [3]): 1670 nM | IC50 (HCT-116): 3420 nM

C#Cc1nc(C(=O)NCCCCCCC(=O)OC)cs1
Activity (NCI-H522 [4]): Active | Activity (NCI-H522 [5]): Active | Activity [6]: Toxic

O=C(CCCCC/C=C\c1csc(Br)n1)NO
Activity (NCI-H522 [4]): Active

O=C(CCCCCCC(=O)Nc1ccccc1)NO [VORINOSTAT]
Activity (NCI-H522 [7]): Active | Activity (NCI-H522 [8]): Active | Activity (NCI-H522 [9]): Active

O=C(CCCCCCNC(=O)c1csc(Br)n1)NO
Activity (NCI-H522 [4]): Active | Activity (NCI-H522 [10]): Active | Activity [11]: Toxic | Activity [12]: Toxic
